# Screens from PubChem BioAssay.
# TMEM16A act: activators or potentiators of mouse TMEM16A chloride channel; Q8BHY3; HEK293 TMEM16A/YFP-H148Q/I152L, iodide quench fluorescence; stronger effect = lower value; B-score at 10 µM; 340,000 compounds, 0.3% hits; AID 623877;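 active = fluorescence-ratio B-score plate-corrected deviation score at least 3 library SD below zero, with starting fluorescence score within 5 deviations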;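 also: channel opened by trigger with iodide after compound preincubation; score built on the fluorescence ratio of max minus min over baseline; more negative score means more quench and so TMEM16A activation or potentiation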
# Apaf1 inhib: inhibitors of human Apaf-1 apoptosome; inhibition, % at 20 µM; 330,000 compounds, 0.71% hits; reconstituted apoptosome caspase-3 activity, DEVD-Rh110 fluorescence; active = inhibition of at least 40% at 20 µM;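 also: plate controls were DMSO wells for no effect and DEVD-CHO caspase inhibitor wells for full effect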
#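 detection = Rh110 fluorescence intensity | test system = biochemical Apaf-1 apoptosome reconstitution | also added = cytochrome c and DEVD-Rh110 substrate | schedule = 30 min plus 50 min, RT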
# FID counter: counter-screen for HCV NS3 helicase inhibitors: DNA intercalator displacement; DNA fluorescent intercalator displacement, fluorescence; inhibition, % at 7.9 µM; 290,000 compounds, 0.17% hits; in the data active = inhibition above about 37%;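 also: 0% = vehicle and 100% = reference compound; higher means more ethidium bromide displaced from hairpin DNA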
# TMEM16A inh: mouse TMEM16A channel inhibition, primary screen; HEK293 TMEM16A/YFP iodide influx fluorescence, ionomycin; 310,000 compounds, 1.2% hits; normalized B-score (activity score, 25-100; higher = stronger inhibition) at 10 µM;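 active = ratio plate-corrected score three or more library SD toward inhibition, starting fluorescence score within five deviations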;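 also: score derived from kinetic fluorescence span divided by baseline fluorescence per well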
# UBC13 inh: inhibitors of human UBC13 polyubiquitin chain formation | TR-FRET | inhibition, % at 20 µM | P61088 | AID 485273 | 330,000 compounds, 0.47% hits; in the data active = inhibition above about 45%, passing the limit was not always enough
# Target sequence (P61088 whole entry, looked up): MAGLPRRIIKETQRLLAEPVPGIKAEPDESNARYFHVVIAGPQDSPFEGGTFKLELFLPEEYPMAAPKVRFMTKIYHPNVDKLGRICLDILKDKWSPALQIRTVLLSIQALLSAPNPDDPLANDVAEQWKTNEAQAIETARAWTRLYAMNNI
# An asterisk follows results filed as active; i = inactive; ? = inconclusive; · = no result given. Hits are enriched below; roughly 2.4% of the tested compounds scored in any of these assays.
SMILES,TMEM16A act,Apaf1 inhib,FID counter,TMEM16A inh,UBC13 inh
CN(C)c1ccc(/C=C/c2ccc3c4ccccc4ccc3[n+]2-c2ccccc2)cc1,i,·,78.4*,·,·
Cc1cc(O)c2c(c1)C(=O)c1cc(O)cc(O)c1C2=O,i,17.0,·,100*,-164.7
CCCCCCCc1ccc(C2NC(=S)NC3=C2C(=O)c2ccccc23)cc1 (configuration not stated),·,44.1*,-5.0,i,-35.1
CCNc1nc(NCC)n2c(SCC(=O)Nc3ccccc3C(F)(F)F)nnc2n1,i,-3.9,·,i,-3.8
CN(C)c1ccc(CN(C(=O)COc2ccccc2)C2CCS(=O)(=O)C2)cc1 (configuration not stated),i,-7.8,-23.3,i,1.0
N#CC1(NC(=O)CN2C(=O)c3ccc([N+](=O)[O-])cc3C2=O)CCCCC1,i,3.0,·,i,-7.1
COC(=O)c1c(C(=O)OC)c2cccc3cc(-c4ccccc4)c4ccc1c4n32,i,65.3*,-2.1,i,-111.7
CCN(CC)CCNc1oc(-c2ccccc2)nc1S(=O)(=O)c1ccccc1,i,9.4,·,·,6.3
CCn1cc(CN2CCc3c([nH]c4ccccc34)C2c2cccc(OC)c2OC)c(C)n1 (configuration not stated),i,-3.0,-3.1,i,5.3
Cc1csc(SC(C)C(=O)NCC2CCCO2)n1 (configuration not stated),i,-6.3,·,i,-1.2
Cc1cc2[nH]c3c4ccccc4nc(C)c3c2cc1C,i,·,·,·,·
CCOC(=O)CCNC(=O)N1CCCC(C(=O)c2cccc(OC(C)C)c2)C1 (configuration not stated),i,-13.6,-36.2,i,24.4
CSc1cccc(NC(=O)c2ccc(CN3CCc4ccccc4C3)cc2)c1,i,13.7,4.6,100*,4.3
N#CC(C#N)=Cc1cccn1-c1ccc(S(N)(=O)=O)cc1,-6.14*,-3.1,-5.5,i,2.7
Cc1onc(-c2ccccc2Cl)c1C(=O)Nc1ccccc1O,i,2.4,-1.9,i,7.4
CCOc1cc(CNCCO)cc(Br)c1OCc1ccc(Cl)cc1,i,15.0,38.4*,i,36.9
COc1cc(/C=C2\C(=N)N3N=C(S(C)(=O)=O)SC3=NC2=O)ccc1OCCOc1ccccc1C,i,·,-4.0,100*,·
COc1cc(C2Nc3cccc4cccc(c34)N2)ccc1O,i,29.9,5.2,i,-29.5
COc1ccc(NC(=O)NC(C)C2CC3CCC2C3)cc1 (configuration not stated),i,8.6,-12.1,i,8.4
O=C(c1ccco1)N1CCN(Cc2nnnn2C2CCCCC2)CC1,i,-0.4,-22.1,i,2.3
COc1cc(C(=O)NCCCN(C)C)ccc1OCC(=O)Nc1cccc(C(F)(F)F)c1,i,-0.1,12.9,i,9.8
Cc1ccc2oc(-c3cccc(NC(=O)Cn4cnc5c(=O)n(C)c(=O)n(C)c54)c3)nc2c1,·,6.1,-2.6,100*,5.3
CN1CCN(CCCN2c3ccccc3Sc3ccc(S(=O)(=O)N(C)C)cc32)CC1,i,31.9,·,i,36.5
Cc1cccn2c(=O)c3cc(C(=O)NC4CCCCC4)c(=N)n(Cc4ccccc4)c3nc12,i,57.3*,1.5,i,20.0
COC(=O)c1cc2ccsc2n1Cc1ccccc1F,i,6.4,-4.2,i,-2.6
SMILES,TMEM16A act,Apaf1 inhib,FID counter,TMEM16A inh,UBC13 inh
CC=Cc1cc(OC)c2c(c1)C(C)C(c1ccc(O)c(OC)c1)O2 (configuration not stated),i,·,·,·,·
COc1cc2[nH]c(C(=O)NN)c(N)c2cc1OC,·,48.1*,-0.6,i,34.8
COC(=O)Cn1cc(C(=O)OC)cc(Br)c1=O,i,-1.3,3.2,25*,5.1
CSc1nsc(SCC(=O)Nc2ccc(C(=O)O)cc2)n1,i,-6.3,-3.1,i,0.1
CC(=O)Oc1c(I)cc(I)cc1C(=O)Nc1ccc(Cl)cc1,i,27.2,-22.9,100*,-13.1
CCc1ccc(Nc2n[n+](-c3ccccc3)c(-c3ccc(OCc4ccccc4)cc3)s2)cc1,i,21.6,7.1,100*,-35.0
CN(CCCS(=O)(=O)[O-])c1ccc(/C=C/c2ccc3ccccc3[n+]2C)cc1,i,9.7,-19.7,i,-296.4
CC1CCCCN1CC(O)COCCC12CC3CC(CC(C3)C1)C2 (configuration not stated),i,-4.7,43.8*,i,3.0
Cc1ccc(C)c(NC(=O)C2CCCN2S(=O)(=O)c2ccc3c(c2)n(C)c(=O)c(=O)n3C)c1 (configuration not stated),i,3.5,-4.3,i,-6.6
Nc1nonc1C(=O)NCCNCc1cc(Br)ccc1OCc1ccccc1F,i,17.7,39.7*,100*,4.5
C(=N\Nc1nc(Nc2ccccc2)nc(N2CCOCC2)n1)/c1c[nH]c2ccccc12,·,14.8,-16.4,25*,-6.7
Cc1cc2[nH]c3c(c[n+](C)c4ccccc34)c2cc1C,i,27.8,64.5*,i,63.7*
CCCNc1nc2nc3ccccn3c(=O)c2cc1C(=O)NCCN1CCOCC1,i,-2.3,39.9*,i,6.0
Cc1nc2ccc(NC(=O)c3cccs3)cc2c(=O)n1Cc1ccc(Cl)cc1,i,16.7,2.5,100*,-4.2
CCC(C)NCCOCCOc1ccc(Cl)c2ccccc12 (configuration not stated),i,-3.6,50.9*,i,13.5
CCC(=O)NCCc1nc2cc(NC(=O)c3ccco3)ccc2n1C,i,3.3,-5.4,i,-1.8
O=C1NC2(CCCCO2)CO1 (configuration not stated),-11.3*,-1.2,-0.1,i,-5.0
COc1ccc(-n2nc(C(=O)NCC(=O)NC3CCCCCC3)c3ccccc3c2=O)c(OC)c1,i,47.9*,-37.8,i,8.6
Cc1[nH]n(-c2ccccc2)c(=O)c1C(C[N+](=O)[O-])c1ccc(Cl)cc1 (configuration not stated),i,88.2*,-0.1,i,-27.3
CCc1nc(NCCCn2ccnc2)c2oc3ccccc3c2n1,-26.1*,4.0,7.7,i,5.5
CC(=O)c1ccc(S(=O)(=O)Oc2ccc(-c3ccc(C(=O)O)cc3)cc2)cc1,i,4.9,-28.8,i,4.2
O=C(O)c1cc(O)c2c(c1)[C@@H]([C@H]1c3cc(C(=O)O)cc(O)c3C(=O)c3c(O[C@@H]4O[C@H](CO)[C@@H](O)[C@H](O)[C@H]4O)cccc31)c1cccc(O[C@@H]3O[C@H](CO)[C@@H](O)[C@H](O)[C@H]3O)c1C2=O,·,98.7*,·,·,?
COc1ccc(S(=O)(=O)N2CCOC2CNC(=O)C(=O)NCc2ccccc2OC)cc1 (configuration not stated),i,12.3,-31.6,i,-6.8
CCc1cc(C(=O)N=Nc2c(O)[nH]c3c(Br)cc(Br)cc23)c2ccccc2n1,i,8.7,-4.0,i,-14.5
Nc1cc(N)c(OCC(F)(F)F)cc1OCC(F)(F)F,i,83.9*,0.3,i,-74.0
O=C(NC1CC1(c1ccccc1)c1ccccc1)c1ccccc1 (configuration not stated),-9.29*,·,·,·,·
COc1cccc2cc3c(=O)oc4ccccc4c3nc12,-12.4*,9.6,-0.3,i,5.2
